Assay: Toxicity liver stage against HepG2, at 10uM
Type: cell-based
Parameters: test concentration 10 uM, cell line HepG2-A16-CD81EGFP
Settings: human, HepG2-A16-CD81EGFP cells; read-out: INHIBITION
How it was run: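 Uninfected HepG2-A16-CD81EGFP cells, 3 × 10^3 per well, 1536-well, plated on prespotted compound at 10 μM final, parasite-free screening media added to match infected plates; puromycin 10 μM positive, DMSO 0.5% negative; run in parallel with 48 h PbLuc assay at 37 °C, 5% CO2; viability by CellTiter-Glo luminescence, normalized to controls.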

Row | SMILES | cytotoxicity at 10 µM
1 | CCN(CC)CCCNCC1CCOC(C)(C)C1 (stereo not given) | -6.01%
2 | Nc1nnc(SCC(=O)c2cc3c(cc2Cl)NC(=O)C3)s1 | -0.139%
3 | CC1=Nc2c(c(=O)[nH]n2C(C)C)C(c2ccc3c(c2)OCCO3)S1 (stereo not given) | -1.01%
4 | CC(C)c1nn2c(-c3cnn(C)c3)nnc2s1 | -8.75%
5 | COCCn1cnc(-c2cc(C(=O)NC(C)C)c3ccccn23)c1 | -1.03%
6 | CNC(=O)[C@H]1C[C@@H]2CN(C(=O)c3ccc(C)o3)C[C@@H]2N1S(C)(=O)=O | -2.33%
7 | COCC(=O)N1CCC2(C1)c1ccccc1S(=O)(=O)N2CCC(C)C (stereo not given) | -4.26%
8 | O=C(c1cc[nH]n1)N1CCOCC2(C1)CN(c1ccccc1)C(=O)CO2 (stereo not given) | -4.96%
9 | COc1nn(C)cc1C(=O)N1CCC(c2nnc(C3CC3)o2)CC1 | 5.14%
10 | CN(C)C(=O)c1nnc2ccc(N3CCOCC3)cc2n1 | 6.47%
11 | CCOC(=O)C1CCN(C(=O)c2cc(OCC)c3ccoc3c2)CC1 | 34.4%
12 | O=C(c1ccc(-c2ccc(O)nc2)s1)N1CCCCCC1 | 4.51%
13 | CN1CCCC1c1nccnc1-c1ccc(C(=O)O)cc1 (stereo not given) | 11%
14 | COc1ccccc1C1Cn2c(C)cnc2CN1Cc1c[nH]nc1C (stereo not given) | 2.79%
15 | O=C(CN1CCC(c2cc(=O)n3c(n2)CCCCC3)CC1)N1CCCC1 | 4.62%
16 | Fc1ccccc1OCCc1cc(C2CCNC2)n[nH]1 (stereo not given) | -26.8%
17 | CN1CCC(Cc2cc(Nc3ccccn3)ncn2)CC1 | -23.4%
18 | Cc1cc(F)c2c(c1)CCCN2Cc1cc(=O)n(C)c(=O)n1C | 8.1%
19 | CCc1ccsc1CNC(=O)CNC(=O)C(C)(C)C | -4.08%
20 | COc1cccc(COC(C)C(=O)NC2CCN(CC(N)=O)CC2)c1 (stereo not given) | 0.234%
21 | N#CC1COCCN1C(=O)c1ccc2[nH]cnc2c1 (stereo not given) | -2.87%
22 | CS(=O)(=O)N1CCC(CNc2cc(Cl)ccc2C#N)CC1 | 14.9%
23 | CS(=O)(=O)NC1CCN(C(=O)c2cc3ccccc3s2)C1 (stereo not given) | 6.65%

Row | SMILES | cytotoxicity at 10 µM
24 | Cc1cc(NCCNc2ccc(C#N)cn2)nc(C)n1 | 4.42%
25 | CCCN1Cc2ccccc2CC1C(=O)NC (stereo not given) | -5.74%
26 | NC(=O)CC1CCCCN1C(=O)c1ccc2cc[nH]c2c1 (stereo not given) | -4.02%
27 | COc1ccccc1C(C)(C)NCc1ccc(C)o1 | -0.121%
28 | Cn1cc(CNCCC(=O)NCc2ccccc2)c(-c2cccnc2)n1 | -2.19%
29 | CN(CCN1CCOC1=O)CC(=O)Nc1ccc(Cl)c(C(F)(F)F)c1 | -46.5%
30 | Cc1noc([C@H]2C[C@H]3CN(C(=O)Cc4ccsc4)CC[C@H]3O2)n1 | -1.68%
31 | COCCN1C[C@H]2[C@@H](C1)N(C(=O)CCc1ccccc1)CC[C@H]2OC | 4.78%
32 | CCOCCn1c(=O)[nH]c2cc(C(=O)N(C)Cc3nc(C)c[nH]3)ccc21 | 6.09%
33 | CCN(Cc1nc(C)no1)C(=O)C1CC(=O)N(Cc2ccccn2)C1 (stereo not given) | 4.78%
34 | Cc1ccc2nc(C(=O)N3CCC(CCn4cccn4)CC3)cn2c1 | -18.3%
35 | Cc1noc(C)c1CCC(=O)N1CCOCC1CC(=O)N1CCCC1 (stereo not given) | 0.282%
36 | CCN1CC(C(=O)N(C)Cc2cc3cc(F)ccc3[nH]2)CC1=O (stereo not given) | 0.782%
37 | COCc1cc(CNC(=O)c2c(C)cc(C)[nH]c2=O)n[nH]1 | -4.69%
38 | CCCc1nc(CN(CC)C(=O)c2onc3ccccc23)no1 | 9.67%
39 | O=C(Nc1ccc2c(c1)OCCO2)N1CCCN(Cc2cccs2)CC1 | 3.45%
40 | CS(=O)(=O)CCC(=O)Nc1cc(F)ccc1OCC1CCCO1 (stereo not given) | 3.41%
41 | CCc1ccc(C(=O)NCc2cccc(S(=O)(=O)NC)c2)o1 | -2.31%
42 | O=C(NCCn1ccnc1)NCC(c1ccco1)N1CCCC1 (stereo not given) | 2.01%
43 | CS(=O)(=O)N1CCOC2(CCCN(c3cnccn3)C2)C1 (stereo not given) | -3.23%
44 | Cc1nc(COCc2nc3c(o2)CN(C(=O)c2ccc[nH]2)C3)cs1 | 0.657%
45 | CCN(C)c1ncnc2c1CCN(Cc1ccsc1)CC2 | 1.69%
